Laboratory results from ChEMBL document CHEMBL1154478, “Novel imidazo[1,2-a]naphthyridinic systems (part 1): synthesis, antiproliferative and DNA-intercalating activities” (2008).
Activity calls are given as the source filed them. The rule behind the calls is not given here.

Experiments:
[1] = system: HT-1080; test: Antiproliferative activity against human HT1080 cells after 48 hrs by SRB assay; assay type: functional; details: HT-1080, 48 h
In short: (§1)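 Cells were grown in high-glucose DMEM with 5% defined bovine calf serum and pre-incubated 24 h at 37 °C in 5% CO2. Drugs were freshly dissolved in DMSO, diluted in medium and added in serial dilutions, with DMSO kept below 0.5%, and incubated 48 h. Cells were fixed with cold TCA (10% final, 60 min at 4 °C), stained 15 min with 0.1% SRB in 1% acetic acid, and the dye solubilized in Tris base. Absorbance was read at 585 nm and growth inhibition % calculated against a control plate fixed on the treatment day.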

[2] = system: HT-29; test: Antiproliferative activity against human HT-29 cells after 48 hrs by SRB assay; assay type: functional; details: HT-29, 48 h; in short: as §1
[3] = system: M21; test: Antiproliferative activity against human M21 cells after 48 hrs by SRB assay; assay type: functional; details: M21, 48 h; in short: as §1
[4] = system: MCF7; test: Antiproliferative activity against human MCF7 cells after 48 hrs by SRB assay; assay type: functional; details: MCF7, 48 h; in short: as §1
[5] = Binding affinity to pGEM-9Zf(-) DNA assessed as effect on DNA migration at 40 uM by gel electrophoresis
In short: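 Human topo1 was then added and the mix held 2 h at 37 °C in the dark. The reaction was stopped with SDS and proteinase K (1 h, 45 °C). Products were run on 1% agarose with 0.1% SDS in TBE (16 h, 1.25 V/cm), stained with ethidium bromide, and re-run 2 h at 2 V/cm. Ethidium bromide served as the intercalation reference and camptothecin as the poison control.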

[6] = system: MCF7; test: Cell cycle arrest in human MCF7 cells assessed as accumulation at G2/M phase at 6.6 uM after 24 hrs by flow cytometry; assay type: functional, cell-based
In short: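 Exponentially growing MCF-7 cells were exposed to compound or DMSO control for 4, 24 or 48 h and analysed by flow cytometry with 488 nm argon laser excitation. Cell-cycle distribution was expressed as the treated/control ratio.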

For `CCc1ccc2c(ccc3nccn32)n1`, the GI50 [1] was greater than 100 µM, the GI50 [2] was greater than 100 µM and the GI50 [3] was greater than 100 µM. For the same compound, the GI50 [4] was greater than 100 µM.
For `CCOC(=O)C1CCc2nc3ccc4nccn4c3cc2C1` (stereo not drawn), the GI50 [1] was greater than 100 µM, the GI50 [2] was greater than 100 µM and the GI50 [3] was greater than 100 µM. The GI50 [4] was greater than 100 µM.
For `Cc1cc2c(ccc3nccn32)nc1C`, the GI50 [1] was greater than 100 µM, the GI50 [2] was greater than 100 µM and the GI50 [3] was greater than 100 µM. The GI50 [4] was greater than 100 µM.
In the case of `c1ccc2cc3nc4c(ccn5ccnc45)cc3cc2c1`, the GI50 [1] is reported as 20.7 µM, the GI50 [2] is reported as 18.3 µM and the GI50 [3] is reported as 25.2 µM. The GI50 [4] was 21.5 µM.
Compound `c1cn2c(ccc3nc4c(cc32)CCCC4)n1` has a GI50 [1] greater than 100 µM, a GI50 [2] greater than 100 µM and a GI50 [3] greater than 100 µM. It also gave a GI50 [4] greater than 100 µM.
For `c1cn2ccc3cc4c(nc3c2n1)CCCC4`, the GI50 [1] was greater than 100 µM, the GI50 [2] was greater than 100 µM and the GI50 [3] was greater than 100 µM. It also gave a GI50 [4] greater than 100 µM.
For `c1ccc2c(c1)CCc1cc3ccn4ccnc4c3nc1-2`, the Activity [5] was “Active”, the Activity [6] was “Active” and the GI50 [1] was 13.4 µM. For the same compound, the GI50 [2] was 7.2 µM, the GI50 [3] was 8.1 µM and the GI50 [4] was 6.6 µM.
Compound `CCc1ccc2ccn3ccnc3c2n1` has a GI50 [1] greater than 100 µM, a GI50 [2] greater than 100 µM and a GI50 [3] greater than 100 µM. The GI50 [4] was greater than 100 µM.
For `O=C1CCCc2nc3c(ccn4ccnc34)cc21`, the GI50 [1] was greater than 100 µM, the GI50 [2] was greater than 100 µM and the GI50 [3] was greater than 100 µM. The GI50 [4] was greater than 100 µM.
Compound `Cc1ccc2ccn3ccnc3c2n1` has a GI50 [1] greater than 100 µM, a GI50 [2] greater than 100 µM and a GI50 [3] greater than 100 µM. The GI50 [4] was greater than 100 µM.
`O=C1CCCc2nc3ccc4nccn4c3cc21` showed a GI50 [1] greater than 100 µM, a GI50 [2] greater than 100 µM and a GI50 [3] greater than 100 µM. It also gave a GI50 [4] greater than 100 µM.
For `COc1cc(NS(C)(=O)=O)ccc1Nc1c2ccccc2nc2ccccc12` [AMSACRINE], the GI50 [1] was 1.6 µM, the GI50 [2] was 16.8 µM and the GI50 [3] was 49.6 µM. It also gave a GI50 [4] of 5.6 µM.
In the case of `c1ccc2c(c1)CCc1nc3c(ccn4ccnc34)cc1-2`, the GI50 [1] is reported as 41.4 µM, the GI50 [2] is reported as 49.2 µM and the GI50 [3] is reported as 64.8 µM. For the same compound, the GI50 [4] was 46.5 µM.
With `c1ccc(-c2ccc3ccn4ccnc4c3n2)cc1` the GI50 [1] was 57.7 µM, the GI50 [2] was 48.4 µM and the GI50 [3] was 56.5 µM. The GI50 [4] was 60.5 µM.
With `c1ccc2c(c1)CCc1cc3c(ccc4nccn43)nc1-2` the GI50 [1] was 32.7 µM, the GI50 [2] was 27.8 µM and the GI50 [3] was 52 µM. The GI50 [4] was 20.9 µM.
Work on `Cc1ccc2c(ccc3nccn32)n1` yielded a GI50 [1] greater than 100 µM, a GI50 [2] greater than 100 µM and a GI50 [3] greater than 100 µM. For the same compound, the GI50 [4] was greater than 100 µM.
`Cc1cc2ccn3ccnc3c2nc1C` gave a GI50 [1] greater than 100 µM, a GI50 [2] greater than 100 µM and a GI50 [3] greater than 100 µM. For the same compound, the GI50 [4] was greater than 100 µM.
For `CCOC(=O)C1CCc2nc3c(ccn4ccnc34)cc2C1` (stereo not drawn), the GI50 [1] was 64.9 µM, the GI50 [2] was 79.6 µM and the GI50 [3] was 80.3 µM. For the same compound, the GI50 [4] was 57.7 µM.
`c1ccc(-c2ccc3c(ccc4nccn43)n2)cc1` gave a GI50 [1] of 43.3 µM, a GI50 [2] of 55.8 µM and a GI50 [3] of 70.1 µM. It also gave a GI50 [4] of 51.8 µM.
